pIC50, pKi: −log10 of the molar value. Calls of active or inactive are those of the source. The calls are words filed in the database; no cut-off is given here.
Key:
Insulin-degrading enzyme [1] = target: T1, Insulin-degrading enzyme (Homo sapiens, UniProt P14735); assay: Inhibition of human recombinant IDE-mediated insulin degradation; conditions: read-out: Ki(app)
Summary of the method: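 Insulin (2 nM) breakdown by recombinant human IDE in 50 mM HEPES pH 7.4, 100 mM NaCl, 10 mM MgCl₂, 0.05% BSA at 22 °C.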

Insulin-degrading enzyme [2] = target: T1, Insulin-degrading enzyme; assay: Inhibition of human recombinant IDE-mediated fluorescein-Abeta-(1-40)-Lys-biotin degradation; conditions: read-out: Ki(app)
Summary of the method: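 Aβ (200 nM) degradation by recombinant human IDE at 22 °C in HEPES pH 7.4 buffer with 100 mM NaCl, 10 mM MgCl₂, 0.05% BSA.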

Insulin-degrading enzyme [3] = target: T1, Insulin-degrading enzyme; assay: Inhibition of human recombinant IDE-mediated FRET1 degradation; conditions: read-out: Ki(app)
[4] = target: T2, Matrilysin (Homo sapiens) (UniProt P09237); assay: (§1) Inhibition of MMP7 (unknown origin)-mediated omniMMP degradation
T2 sequence (whole entry): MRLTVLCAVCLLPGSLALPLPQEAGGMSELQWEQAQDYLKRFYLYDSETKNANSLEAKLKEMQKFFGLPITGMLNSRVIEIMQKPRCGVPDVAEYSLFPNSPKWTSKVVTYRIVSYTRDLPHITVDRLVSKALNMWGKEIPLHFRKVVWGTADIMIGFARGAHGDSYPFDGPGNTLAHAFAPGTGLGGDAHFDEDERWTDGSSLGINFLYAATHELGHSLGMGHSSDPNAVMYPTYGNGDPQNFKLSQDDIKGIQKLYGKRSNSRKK
Summary of the method: (§2)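 Each protease (NEP, ECE1, ACE, MMP-2, MMP-7) was tested against the shared fluorogenic peptide substrate OmniMMP, with inhibitor concentrations up to 10 μM. IC50 values were taken from the dose-response data.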

Insulin-degrading enzyme [5] = target: T1, Insulin-degrading enzyme; assay: Selectivity ratio of apparent Ki for human recombinant IDE-mediated insulin degradation to apparent Ki for human recombinant IDE-mediated FRET1 degradation
Matrilysin = target: T3, Matrilysin (Homo sapiens, UniProt P09237); assay: as §1; summary of the method: as §2
T3 sequence (P09237 whole entry): T2 sequence (whole entry)

[6] = target: 72 kDa type IV collagenase (Homo sapiens) (UniProt P08253); assay: Inhibition of MMP2 (unknown origin)-mediated omniMMP degradation up to 10 uM; summary of the method: as §2
Chain of 72 kDa type IV collagenase (Homo sapiens) (P08253 110-660 limits assumed): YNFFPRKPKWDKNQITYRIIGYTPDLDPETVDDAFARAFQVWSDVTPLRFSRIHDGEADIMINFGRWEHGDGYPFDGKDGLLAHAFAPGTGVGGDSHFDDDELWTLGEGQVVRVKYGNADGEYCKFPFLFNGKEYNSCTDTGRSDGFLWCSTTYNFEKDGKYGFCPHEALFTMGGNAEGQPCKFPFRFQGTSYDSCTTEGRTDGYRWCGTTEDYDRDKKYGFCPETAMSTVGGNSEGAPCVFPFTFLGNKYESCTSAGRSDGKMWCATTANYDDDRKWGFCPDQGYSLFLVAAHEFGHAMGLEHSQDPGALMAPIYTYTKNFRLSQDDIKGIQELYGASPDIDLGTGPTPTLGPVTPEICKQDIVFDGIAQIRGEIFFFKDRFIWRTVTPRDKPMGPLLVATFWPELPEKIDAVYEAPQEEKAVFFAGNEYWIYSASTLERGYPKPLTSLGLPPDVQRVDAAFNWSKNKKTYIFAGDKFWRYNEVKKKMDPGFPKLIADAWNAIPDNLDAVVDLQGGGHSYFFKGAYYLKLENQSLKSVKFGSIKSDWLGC

[7] = target: Angiotensin-converting enzyme (Homo sapiens) (UniProt P12821); assay: Inhibition of ACE (unknown origin)-mediated omniMMP degradation up to 10 uM; summary of the method: as §2
Chain of Angiotensin-converting enzyme (Homo sapiens) (P12821 whole entry): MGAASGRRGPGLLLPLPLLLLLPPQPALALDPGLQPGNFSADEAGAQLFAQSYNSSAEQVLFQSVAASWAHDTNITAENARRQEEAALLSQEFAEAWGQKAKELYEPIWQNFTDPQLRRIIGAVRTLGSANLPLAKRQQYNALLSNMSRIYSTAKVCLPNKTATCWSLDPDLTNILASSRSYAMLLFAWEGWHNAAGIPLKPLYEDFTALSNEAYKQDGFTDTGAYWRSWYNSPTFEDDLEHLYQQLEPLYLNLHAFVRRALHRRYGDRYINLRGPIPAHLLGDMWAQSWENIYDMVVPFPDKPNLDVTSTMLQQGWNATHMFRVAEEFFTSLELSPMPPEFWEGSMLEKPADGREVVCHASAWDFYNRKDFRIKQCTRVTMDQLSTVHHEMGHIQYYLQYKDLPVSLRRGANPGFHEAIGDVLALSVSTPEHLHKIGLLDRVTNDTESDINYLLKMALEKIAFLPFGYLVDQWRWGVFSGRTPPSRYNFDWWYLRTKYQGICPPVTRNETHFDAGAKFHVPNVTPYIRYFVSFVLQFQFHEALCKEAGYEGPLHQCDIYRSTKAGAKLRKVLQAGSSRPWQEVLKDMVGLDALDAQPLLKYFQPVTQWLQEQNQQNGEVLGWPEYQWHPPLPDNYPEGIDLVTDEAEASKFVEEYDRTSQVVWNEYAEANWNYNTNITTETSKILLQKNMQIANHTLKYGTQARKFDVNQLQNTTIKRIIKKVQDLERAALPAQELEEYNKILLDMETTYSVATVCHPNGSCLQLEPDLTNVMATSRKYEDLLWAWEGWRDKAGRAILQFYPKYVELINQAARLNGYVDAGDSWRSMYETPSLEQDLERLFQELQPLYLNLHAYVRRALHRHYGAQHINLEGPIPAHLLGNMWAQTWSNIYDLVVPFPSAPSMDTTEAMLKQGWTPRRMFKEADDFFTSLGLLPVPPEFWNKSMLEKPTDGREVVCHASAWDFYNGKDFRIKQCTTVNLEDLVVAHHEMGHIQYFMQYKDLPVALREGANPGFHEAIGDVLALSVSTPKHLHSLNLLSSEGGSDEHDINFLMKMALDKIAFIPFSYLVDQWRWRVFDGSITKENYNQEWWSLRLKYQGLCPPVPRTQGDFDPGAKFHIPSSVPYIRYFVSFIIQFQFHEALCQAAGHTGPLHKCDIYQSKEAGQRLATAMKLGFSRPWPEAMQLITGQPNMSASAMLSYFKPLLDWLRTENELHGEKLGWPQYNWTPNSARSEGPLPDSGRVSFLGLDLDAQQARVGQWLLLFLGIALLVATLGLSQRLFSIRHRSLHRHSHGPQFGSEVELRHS

[8] = target: T4, Endothelin-converting enzyme 1 (Homo sapiens) (UniProt P42892); assay: Inhibition of ECE1 (unknown origin)-mediated omniMMP degradation up to 10 uM; summary of the method: as §2
T4 sequence (whole entry): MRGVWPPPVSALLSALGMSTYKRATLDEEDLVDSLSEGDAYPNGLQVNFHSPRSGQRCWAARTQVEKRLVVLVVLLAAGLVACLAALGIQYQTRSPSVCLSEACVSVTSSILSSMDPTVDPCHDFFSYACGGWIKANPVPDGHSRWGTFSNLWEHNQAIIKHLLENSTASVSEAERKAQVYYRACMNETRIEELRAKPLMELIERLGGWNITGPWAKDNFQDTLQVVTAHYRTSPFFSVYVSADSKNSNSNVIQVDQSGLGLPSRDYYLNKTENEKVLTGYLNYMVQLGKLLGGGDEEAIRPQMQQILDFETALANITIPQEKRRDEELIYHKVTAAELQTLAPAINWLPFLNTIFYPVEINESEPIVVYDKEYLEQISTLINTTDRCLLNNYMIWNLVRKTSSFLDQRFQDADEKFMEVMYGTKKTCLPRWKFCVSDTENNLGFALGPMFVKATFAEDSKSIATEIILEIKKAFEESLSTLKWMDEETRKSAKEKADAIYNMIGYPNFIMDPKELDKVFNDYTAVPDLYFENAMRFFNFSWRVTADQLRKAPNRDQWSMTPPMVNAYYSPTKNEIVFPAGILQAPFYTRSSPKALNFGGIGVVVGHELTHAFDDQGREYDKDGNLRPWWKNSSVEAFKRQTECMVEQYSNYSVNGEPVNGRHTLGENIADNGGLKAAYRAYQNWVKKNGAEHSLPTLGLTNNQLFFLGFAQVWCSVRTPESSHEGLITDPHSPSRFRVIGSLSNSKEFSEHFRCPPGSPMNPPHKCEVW

[9] = target: Neprilysin (Homo sapiens) (UniProt P08473); assay: Inhibition of NEP (unknown origin)-mediated omniMMP degradation up to 10 uM; summary of the method: as §2
Chain of Neprilysin (Homo sapiens) (P08473 whole entry): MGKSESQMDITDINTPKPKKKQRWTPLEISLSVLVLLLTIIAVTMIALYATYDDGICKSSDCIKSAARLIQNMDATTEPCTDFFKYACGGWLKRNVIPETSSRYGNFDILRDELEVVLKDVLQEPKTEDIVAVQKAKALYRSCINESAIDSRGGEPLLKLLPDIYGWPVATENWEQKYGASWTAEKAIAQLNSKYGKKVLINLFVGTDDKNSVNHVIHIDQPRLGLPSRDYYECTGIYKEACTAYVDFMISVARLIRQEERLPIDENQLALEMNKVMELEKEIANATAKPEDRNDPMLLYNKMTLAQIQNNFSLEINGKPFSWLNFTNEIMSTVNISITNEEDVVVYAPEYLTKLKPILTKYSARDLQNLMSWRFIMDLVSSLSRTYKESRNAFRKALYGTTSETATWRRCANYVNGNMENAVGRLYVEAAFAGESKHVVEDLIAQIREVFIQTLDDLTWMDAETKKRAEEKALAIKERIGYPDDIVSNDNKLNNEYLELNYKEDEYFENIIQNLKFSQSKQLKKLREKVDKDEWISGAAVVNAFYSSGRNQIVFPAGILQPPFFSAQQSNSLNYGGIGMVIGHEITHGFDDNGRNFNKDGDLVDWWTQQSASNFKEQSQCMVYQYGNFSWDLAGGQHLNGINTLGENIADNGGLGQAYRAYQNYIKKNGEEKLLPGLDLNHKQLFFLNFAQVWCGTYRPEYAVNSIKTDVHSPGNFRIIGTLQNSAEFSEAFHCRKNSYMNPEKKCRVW

[10] = target: T2, Matrilysin (Homo sapiens); assay: Inhibition of MMP7 (unknown origin)-mediated omniMMP degradation up to 10 uM; summary of the method: as §2

T1 sequence (P14735 whole entry): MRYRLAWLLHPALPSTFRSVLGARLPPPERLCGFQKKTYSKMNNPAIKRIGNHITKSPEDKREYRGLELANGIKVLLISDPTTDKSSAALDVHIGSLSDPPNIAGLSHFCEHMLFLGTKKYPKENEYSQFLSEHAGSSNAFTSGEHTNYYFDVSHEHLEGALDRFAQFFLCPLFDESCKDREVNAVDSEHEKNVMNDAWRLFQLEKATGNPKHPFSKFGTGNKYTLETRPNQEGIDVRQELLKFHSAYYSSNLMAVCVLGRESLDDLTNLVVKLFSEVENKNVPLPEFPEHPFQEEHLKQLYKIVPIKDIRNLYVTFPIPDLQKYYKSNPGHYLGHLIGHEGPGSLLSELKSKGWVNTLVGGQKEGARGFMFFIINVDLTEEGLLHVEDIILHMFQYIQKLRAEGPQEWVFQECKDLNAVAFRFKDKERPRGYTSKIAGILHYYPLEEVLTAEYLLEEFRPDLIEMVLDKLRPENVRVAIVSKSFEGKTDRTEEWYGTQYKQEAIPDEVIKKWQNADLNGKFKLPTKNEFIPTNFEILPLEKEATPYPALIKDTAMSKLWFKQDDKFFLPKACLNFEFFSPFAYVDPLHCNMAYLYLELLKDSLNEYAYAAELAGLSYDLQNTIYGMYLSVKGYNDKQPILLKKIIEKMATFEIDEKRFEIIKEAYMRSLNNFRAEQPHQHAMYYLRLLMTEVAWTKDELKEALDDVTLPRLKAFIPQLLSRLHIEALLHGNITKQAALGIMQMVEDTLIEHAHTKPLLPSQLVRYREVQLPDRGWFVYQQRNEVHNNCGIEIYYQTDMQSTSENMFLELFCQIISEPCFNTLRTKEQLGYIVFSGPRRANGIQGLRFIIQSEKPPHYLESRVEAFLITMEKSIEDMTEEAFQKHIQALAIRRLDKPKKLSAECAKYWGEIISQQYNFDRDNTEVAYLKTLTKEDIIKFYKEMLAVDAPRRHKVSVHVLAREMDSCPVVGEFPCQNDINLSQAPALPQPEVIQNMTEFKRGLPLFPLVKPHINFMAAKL

pKi (Insulin-degrading enzyme [1])	pKi (Insulin-degrading enzyme [2])	pKi (Insulin-degrading enzyme [3])	Structure (SMILES)	also measured
5.49	6.64	7.30	NC(N)=NCCC[C@@H](NC(=O)[C@@H](Cc1c[nH]c2ccccc12)NC(=O)[C@H](N)CCC(=O)O)C(=O)N[C@H](Cc1ccc2ccccc2c1)C(=O)NO	–
–	–	5.11	NC(=O)[C@H](CCCN=C(N)N)NC(=O)[C@H](Cc1ccc2ccccc2c1)[C@H](O)C(=O)NO	–
6.08	6.44	7.07	N=C(N)NCCC[C@@H](NC(=O)[C@@H](Cc1ccc(O)cc1)NC(=O)[C@H](N)CCC(=O)O)C(=O)N[C@H](Cc1ccc2ccccc2c1)C(=O)NO	–
–	–	< 4.48	NC(=O)[C@H](CCCN=C(N)N)NC(=O)[C@H](CC(=O)NO)Cc1ccc2ccccc2c1	–
–	–	5.15	NC(=O)[C@H](CCCN=C(N)N)NC(=O)[C@H](Cc1ccc2ccccc2c1)[C@@H](O)C(=O)NO	–
6.39	8.85	7.36	CC(=O)N[C@@H](CCC(=O)NCCNc1cccc2c(S(=O)(=O)O)cccc12)C(=O)N[C@H](Cc1ccc(O)cc1)C(=O)N(C(=O)c1ccccc1)[C@H](Cc1ccccc1)C(=O)N[C@H](Cc1ccc2ccccc2c1)C(=O)NO	–
–	–	–	N=C(N)NCCC[C@@H](NC(=O)[C@@H](Cc1c[nH]c2ccccc12)NC(=O)[C@H](N)CCC(=O)O)C(=O)N[C@H](Cc1ccc2ccccc2c1)C(=O)NO	Ratio Ki(app) (Insulin-degrading enzyme [5]): > 60
6.77	6.61	7.64	CC[C@@H](C)[C@H]1NC(=O)[C@@H](Cc2ccccc2)NC(=O)[C@@H](Cc2cnc[nH]2)NC(=O)[C@@H](CC(=O)O)NC(=O)CC[C@H](C(=O)N[C@H](Cc2c[nH]c3ccccc23)C(=O)N[C@H](CCCN=C(N)N)C(=O)N[C@H](Cc2ccc3ccccc3c2)C(=O)NO)NC(=O)[C@@H](CCCN=C(N)N)NC1=O	–
–	–	5.28	C=CCOC(=O)[C@H](CCCNC(=N)N)NC(=O)[C@H](CC(=O)NO)Cc1ccc2ccccc2c1	–
–	–	< 4.48	N=C(N)NCCCC[C@H](NC(=O)[C@@H](CC(=O)NO)Cc1ccc2ccccc2c1)C(N)=O	–
–	–	5.94	NC(=O)[C@H](CCCN=C(N)N)NC(=O)[C@@H](CC(=O)NO)Cc1ccc2ccccc2c1	–
–	–	–	N=C(N)NCCC[C@H](NC(=O)[C@H](Cc1ccc2ccccc2c1)[C@@H](O)C(=O)NO)C(=O)N[C@@H](Cc1c[nH]c2ccccc12)C(=O)N[C@@H](CCC(=O)O)C(N)=O	inhibition [6]: inactive; inhibition [7]: inactive; inhibition [8]: inactive; inhibition [9]: inactive; inhibition [10]: inactive
5.89	6.97	7.06	C=CCOC(=O)[C@H](CCCN=C(N)N)NC(=O)[C@@H](CC(=O)NO)Cc1ccc2ccccc2c1	–
–	–	< 4.48	N=C(N)NCCCC[C@H](NC(=O)[C@H](CC(=O)NO)Cc1ccc2ccccc2c1)C(N)=O	–
–	–	< 4.48	N=C(N)NCCCC[C@H](NC(=O)[C@H](Cc1ccc2ccccc2c1)[C@H](O)C(=O)NO)C(N)=O	–
–	–	7.11	CC(=O)N[C@@H](CCC(=O)O)C(=O)N[C@@H](Cc1c[nH]c2ccccc12)C(=O)N[C@@H](CCCN=C(N)N)C(=O)[C@H](CC(=O)NO)Cc1ccc2ccccc2c1	–

Structure (SMILES)	pKi (Insulin-degrading enzyme [1])	pKi (Insulin-degrading enzyme [2])	pKi (Insulin-degrading enzyme [3])	also measured
N=C(N)NCCC[C@H](NC(=O)[C@@H](CC(=O)NO)Cc1ccc2ccccc2c1)C(=O)N[C@@H](Cc1c[nH]c2ccccc12)C(=O)N[C@@H](CCC(=O)O)C(N)=O	7.42	7.66	8.53	inhibition [4]: Active
NC(=O)[C@H](CCC(=O)O)NC(=O)[C@H](Cc1c[nH]c2ccccc12)NC(=O)[C@H](CCCN=C(N)N)NC(=O)[C@H](Cc1ccc2ccccc2c1)[C@@H](O)C(=O)NO	5.72	6.03	6.99	–
N=C(N)NCCC[C@H](NC(=O)[C@H](CC(=O)NO)Cc1ccc2ccccc2c1)C(=O)N[C@@H](Cc1c[nH]c2ccccc12)C(=O)N[C@@H](CCC(=O)O)C(N)=O	–	–	7.13	–
NC(=O)[C@H](CCC(=O)O)NC(=O)[C@H](Cc1c[nH]c2ccccc12)NC(=O)[C@H](CCCN=C(N)N)NC(=O)[C@H](Cc1ccc2ccccc2c1)[C@H](O)C(=O)NO	6.56	7.15	7.59	pIC50 (Matrilysin): 5.94

Source: ChEMBL document CHEMBL2321806 (J Med Chem, 2013)
